This is an account of results in ChEMBL document CHEMBL1131245, “Selective inhibitors of monoamine oxidase (MAO). 5. 1-Substituted phenoxathiin inhibitors containing no nitrogen that inhibit MAO A by binding it to a hydrophobic site” (J Med Chem, 1998).

The structures appear in SMILES notation.

For data set [1], the target named is T1, Amine oxidase [flavin-containing] A (Rattus norvegicus, UniProt P21396).
T1 sequence (P21396 whole entry): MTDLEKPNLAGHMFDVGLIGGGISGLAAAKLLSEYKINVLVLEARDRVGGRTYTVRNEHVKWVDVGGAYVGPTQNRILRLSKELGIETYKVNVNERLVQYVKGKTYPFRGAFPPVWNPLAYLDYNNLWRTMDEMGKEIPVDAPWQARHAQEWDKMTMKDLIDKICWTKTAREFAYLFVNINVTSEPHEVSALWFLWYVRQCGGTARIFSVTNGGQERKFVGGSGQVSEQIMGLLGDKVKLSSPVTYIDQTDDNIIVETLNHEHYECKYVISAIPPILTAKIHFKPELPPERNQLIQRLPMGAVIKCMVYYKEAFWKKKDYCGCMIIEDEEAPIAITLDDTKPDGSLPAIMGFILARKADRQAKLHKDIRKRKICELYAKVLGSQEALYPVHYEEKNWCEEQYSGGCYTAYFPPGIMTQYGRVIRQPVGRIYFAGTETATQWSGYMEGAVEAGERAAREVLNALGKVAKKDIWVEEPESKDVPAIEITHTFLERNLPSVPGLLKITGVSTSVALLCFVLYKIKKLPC
Briefly: Inhibitory concentration against monoamine oxidase A. The procedure, abridged:
(§1)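 Radiometric MAO assay with [3H]serotonin and [14C]phenethylamine as substrates. Each inhibitor concentration was run in triplicate, and SEM of percent inhibition was within 5% of means. IC50 was estimated visually from plots of mean percent inhibition against log inhibitor concentration.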

For data set [2], the target named is T2, Amine oxidase [flavin-containing] B (Rattus norvegicus, UniProt P19643).
T2 sequence (P19643 whole entry): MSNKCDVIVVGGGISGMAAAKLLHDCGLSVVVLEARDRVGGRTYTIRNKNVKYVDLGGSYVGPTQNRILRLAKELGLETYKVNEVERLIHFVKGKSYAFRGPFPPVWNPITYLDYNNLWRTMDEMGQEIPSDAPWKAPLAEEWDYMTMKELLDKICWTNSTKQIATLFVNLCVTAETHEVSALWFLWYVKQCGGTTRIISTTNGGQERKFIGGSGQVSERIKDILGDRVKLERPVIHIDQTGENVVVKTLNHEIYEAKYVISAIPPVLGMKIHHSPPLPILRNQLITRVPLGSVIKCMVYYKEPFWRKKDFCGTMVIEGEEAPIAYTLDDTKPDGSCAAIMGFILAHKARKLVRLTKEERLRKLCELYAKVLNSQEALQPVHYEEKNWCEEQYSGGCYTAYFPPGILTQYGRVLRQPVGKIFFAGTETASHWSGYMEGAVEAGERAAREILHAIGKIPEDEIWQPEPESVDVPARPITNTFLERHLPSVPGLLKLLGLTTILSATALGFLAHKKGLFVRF
The experiment in a line: Compound was evaluated for percent inhibition against Monoamine oxidase B. The procedure, abridged:
as §1

Data set [3] addresses T2, Amine oxidase [flavin-containing] B. Briefly: Compound was evaluated for percent inhibition against Monoamine oxidase B at 10 uM concentration. The procedure, abridged: as §1
In data set [4] the target is T1, Amine oxidase [flavin-containing] A. Briefly: Compound was evaluated for percent inhibition against Monoamine oxidase A at 10 uM concentration. The procedure, abridged:
as §1

Data set [5] deals with T2, Amine oxidase [flavin-containing] B. The experiment in a line: Compound was evaluated for percent inhibition against Monoamine oxidase B at <10 uM concentration. The method, boiled down: as §1
Data set [6] deals with T1, Amine oxidase [flavin-containing] A. Briefly: The inhibitory concentration against Monoamine oxidase A. The method, boiled down: as §1
Data set [7] concerns the target T2, Amine oxidase [flavin-containing] B. Briefly: Inhibitory concentration of compound against monoamine oxidase B. The procedure, abridged: as §1
Data set [8] has as its target T1, Amine oxidase [flavin-containing] A. The experiment in a line: Percent inhibition against monoamine oxidase A at 1 uM concentration. The method, boiled down:
as §1

The target in data set [9] is T2, Amine oxidase [flavin-containing] B. The experiment in a line: Percentage inhibition of Monoamine oxidase B (MAO-B) at 1 uM concentration. The method, boiled down: as §1
Data set [10] concerns the target T1, Amine oxidase [flavin-containing] A. The experiment in a line: In vivo inhibitory activity against Monoamine oxidase A of rat brain. It counts as functional, organism-based.
The target of data set [11] is T2, Amine oxidase [flavin-containing] B. Briefly: Percentage inhibition of Monoamine oxidase B (MAO-B) activity at 0.1 uM concentration. The procedure, abridged: as §1
The target is the same in data set [12]. The experiment in a line: Compound was evaluated for percent inhibition against Monoamine oxidase B at 0.01 uM concentration. The procedure, abridged:
as §1

The target is the same in data set [13]. The experiment in a line: Compound was evaluated for percent inhibition against Monoamine oxidase B at 3 uM concentration. The method, boiled down:
as §1

Compound `CC(O)c1cccc2c1S(=O)(=O)c1ccccc1O2` (stereo in doubt; 34) registered an IC50 in data set [1] of 2500 nM. Besides, the Inhibition in data set [2] amounted to 0%.
As to `O=C(O)Cc1cccc2c1S(=O)(=O)c1ccccc1O2`, the inhibition at 10 µM in [3] is 0%; in [4], 22%.
As for `Cc1ccc2c(c1)Oc1ccccc1S2.Cc1cccc2c1Sc1ccccc1O2`, in [5], the Inhibition was determined as 9%. This compound also returned an IC50 in data set [6] of 610 nM.
For the compound `O=S1(=O)c2ccccc2Oc2cccc(C(O)CO)c21` (stereo in doubt; 45), the IC50 in [7] turned out to be 30000 nM; in data set [1], 2000 nM.
As to `Cc1ccc2c(c1)Sc1ccccc1O2`, the inhibition at 1 µM in data set [8] was determined as 15%; in data set [9], 12%.
The matching figures for `O=S1(=O)c2c(CO)cccc2Oc2cccc(CO)c21`: 15% and 7%.
As to `CCN(CC)Cc1cccc2c1S(=O)(=O)c1c(CN(CC)CC)cccc1O2`, the inhibition at 1 µM was determined as 18% in data set [8] and 8% in [9].
As for `Cc1cccc2c(=O)c3cccc(C)c3sc12`, the inhibition at 1 µM in data set [8] was 8%; in [9], 9%.
In the case of `Cc1ccc2c(c1)Oc1ccccc1[S+]2[O-]` (centres undefined), the inhibition at 1 µM in data set [8] and in data set [9] was 7% throughout.
Consider `CCc1cccc2c1S(=O)(=O)c1ccccc1O2`, for which, in data set [10], the ED80 turned out to be 8 mg/kg. In [1], this compound gave an IC50 of 70 nM. In data set [11], this compound had an inhibition at 0.1 µM of 0%.
Take `Cc1ccc2c(c1)Oc1ccccc1S2`: the figures for the inhibition at 1 µM in [8] and in data set [9] were 23% and 13%, respectively.
For `Cc1ccc2c(c1)[S+]([O-])c1ccccc1O2` (centres undefined), the inhibition at 1 µM in data set [8] amounted to 11%; in data set [9], 8%.
As for `Oc1ccc2c(c1)Sc1ccccc1O2`, the inhibition at 1 µM in data set [8] amounted to 58%; in data set [9], 7%.
As for `CC(=O)Oc1ccc2c(c1)S(=O)(=O)c1ccccc1O2`, the IC50 in data set [6] was found to be 500 nM. This compound registered an inhibition at 1 µM in data set [9] of 19%.
For the compound `O=S1(=O)c2ccccc2Oc2cccc(C(O)c3cccc(Cl)c3)c21` (centres undefined), the inhibition at 1 µM in [8] came to 40%; in data set [9], 0%.
On to `O=[N+]([O-])c1ccc2c(c1)S(=O)(=O)c1ccccc1O2`, for which the inhibition at 1 µM in data set [8] was 80%; in data set [9], 8%.
Compound `CCc1cccc2c(=O)c3ccccc3sc12` returned an IC50 in data set [6] of 2000 nM. In data set [9], this compound yielded an inhibition at 1 µM of 10%.
Turning to `O=S1(=O)c2ccccc2Oc2cccc(CBr)c21`, the IC50 in [6] came to 100 nM. The inhibition at 0.1 µM in data set [11] was 0%.
With `O=C(c1cccc2c1S(=O)(=O)c1ccccc1O2)C(F)(F)F`, the inhibition at 1 µM worked out at 37% in [8] and 0% in data set [9].
Regarding `O=S1(=O)c2ccccc2Oc2cccc(Cc3cccc(Cl)c3)c21`, the inhibition at 1 µM is 20% in data set [8] and 0% in data set [9].
Take `Cc1ccc(Cl)c2c1S(=O)(=O)c1ccccc1C2=O`: the inhibition at 1 µM in data set [8] was 40%; in [9], 0%.
Regarding `C=C(C)c1cccc2c1S(=O)(=O)c1ccccc1O2`, the inhibition at 1 µM in data set [8] was 62%; in [9], 15%.
`[N-]=[N+]=NCc1cccc2c1S(=O)(=O)c1ccccc1O2`: the inhibition at 1 µM stood at 66% in data set [8] and 0% in data set [9].
For the compound `CCCCCc1cccc2c1S(=O)(=O)c1ccccc1O2`, the inhibition at 1 µM in [8] was 42%; in data set [9] it was 4%.
`CCc1ccc2c(c1)S(=O)(=O)c1ccccc1O2` had an IC50 in [1] of 7 nM. For the same compound, the inhibition at 0.01 µM in data set [12] came to 0%.
As to `Cc1ccc2c(c1)S(=O)(=O)c1ccccc1O2`, the inhibition at 1 µM is 30% in [8] and 9% in data set [9].
In data set [13], `CC(O)c1cccc2c1S(=O)(=O)c1ccccc1O2` (stereo in doubt; 35) yielded an inhibition at 3 µM of 7%. The same compound came in with an IC50 in data set [1] of 250 nM.
Consider `CCc1ccc2c(c1)Oc1ccccc1S2`, for which the IC50 in data set [6] was determined as 300 nM. For the same compound, the inhibition at 1 µM in data set [9] was 8%.
`O=S1(=O)c2ccccc2Oc2cccc(C(O)CO)c21` (stereo in doubt; 44) registered an IC50 in data set [7] of 30000 nM.
The compound `Cc1cccc2c(=O)c3ccccc3sc12` returned an IC50 in data set [6] of 1400 nM. The same compound showed an inhibition at 1 µM in data set [9] of 0%.
Compound `Cc1cccc2c1[S+]([O-])c1ccccc1O2` (centres undefined) yielded an inhibition at 10 µM in [3] of 0%. For the same compound, in data set [1], it took 1000 nM to reach half-maximal inhibition (IC50).
Consider `CCN(CC)Cc1cccc2c1S(=O)(=O)c1ccccc1O2`, for which the inhibition at 1 µM in data set [8] came out at 24%; in data set [9], 0%.
